Test results as given in PMC10194330 (Virus Research, 2022).

Experiments:
BHK-21 cells [1] = assay: Cytotoxicity assay; type: cell-based
DENV-2 [2] = assay: Post-infection plaque reduction assay; type: cell-based, Dengue virus; conditions: S.71 at 50 and 100 μM, POD at 0.1 μM; six days
Method in brief: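 BHK-21 cells infected with DENV-2 (MOI=1) for 2 h at 37 °C, 5% CO2, then washed with PBS. Test compound (12.5–100 µM) added in 1.5% carboxymethylcellulose medium; positive control as log dilutions 0.1–100 µM. Incubated 6 days, then plaques counted in 3 independent assays. EC50 defined as the concentration reducing viral plaques by 50%.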

DENV-2 [3] = assay: Time-of-addition; type: cell-based, Dengue virus; conditions: S.71 72.4 μM, POD 0.1 μM added at 6 and 12 hpi, 24 h exposure, MOI=1
Method in brief: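 BHK-21 cells infected (MOI=1, 2 h, 37 °C, 5% CO2) and washed with PBS. DMEM with 2% FBS containing test compound (72.4 µM; positive control 0.1 µM) added at 6, 12, 24 or 36 hpi, then incubated a further 24 h. Supernatant titrated by plaque assay. DMSO <0.05%. Three independent experiments, mean ± s.e.m., one-way ANOVA.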

DENV-2 [4] = assay: Negative-strand RNA production; type: cell-based, Dengue virus; conditions: S.71 72.4 μM, POD 0.1 μM; 6 and 12 hpi
BHK-21 cells [5] = assay: Fluorescence imaging of microtubules, MTOC and endoplasmic reticulum; type: cell-based; conditions: for MTOC localization/detection: BHK-21 cells, 24 h treatment
Method in brief: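 BHK-21 cells on coverslips infected (MOI=1, 2 h) or mock, then treated 24 h with test compound from 6 or 12 hpi. Fixed in 3.8% paraformaldehyde. Microtubules stained with anti-α/β-tubulin and MTOC with anti-γ-tubulin; […] used as comparator. For ER imaging, cells were transfected with pmKate2-ER plasmid and infected 24 h later. Imaged with a 60x objective.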

DENV-2 [6] = assay: Fluorescence imaging of dsRNA and ENV protein; type: cell-based, Dengue virus; conditions: treatment at 6 and 12 hpi; S.71 72.4 µM, POD 0.1 µM
Method in brief: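 BHK-21 cells on coverslips infected with DENV-2 (MOI=1, 2 h). Test compound (72.4 µM; positive control 0.1 µM) added at 6 or 12 hpi and left 24 h. Cells washed with cytoskeleton buffer, fixed in 3.8% paraformaldehyde and immunostained for ENV (4G2) and dsRNA (J2), with tubulin and Hoechst nuclei. Imaged with a 60x objective; mean fluorescence intensity quantified. Three independent triplicate experiments; unpaired t-test.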

BHK-21 cells [7] = assay: Annexin V staining, size and granularity; type: cell-based; conditions: infected or uninfected BHK-21 cells, 24 h
Method in brief: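 Infected and/or treated BHK-21 cells resuspended in binding buffer with annexin V, incubated 15 min at 4 °C, then diluted with binding buffer and centrifuged 5 min. Analysed by flow cytometry for annexin V, with cell size from forward scatter (FSC) and granularity from side scatter (SSC).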

BHK-21 cells [8] = assay: Cell recovery assay; type: cell-based
Method in brief: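 BHK-21 cells on coverslips exposed 24 h to test compound. Compound then removed, monolayers washed and cultured 3 days in DMEM with 2% FBS. Cells fixed with 3.8% paraformaldehyde and nuclei stained with Hoechst 33342. Morphology imaged by differential interference contrast with a 60x objective.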

HCV = conditions: ref Bost et al., 2003; cited from earlier work
ZIKV = conditions: ref Sultana et al., 2018; cited from earlier work
ER = conditions: treatment during 2 h; ref Terasaki et al., 1986; cited from earlier work

SMILES: COc1cc([C@@H]2c3cc4c(cc3[C@H](O)[C@H]3COC(=O)[C@H]23)OCO4)cc(OC)c1OC [POD, Podophyllotoxin]
- concentrations at which very toxic (BHK-21 cells [1]; CC50 could not be determined): > 1000 nM
- effect on cells below 1 µM (BHK-21 cells [1]; below 1 µM): cytostatic
- viral titer in post-infection treatment (DENV-2 [2]): effective
- viral yield of DENV-2 (DENV-2 [3]): effective
- negative-strand RNA copies (DENV-2 [4]): low numbers of copies
- effect on rough endoplasmic reticulum (BHK-21 cells [5]; 6 hpi or 12 hpi, infected and mock cells): ER retraction
- MTOC localization/detection (BHK-21 cells [5]): not detected
- cell morphology and microtubule distribution (BHK-21 cells [5]; infected and uninfected cells treated at 6 or 12 hpi, 24 h, S.71 72.4 µM, POD 0.1 µM): round morphology and fragmented microtubules
- ENV protein signal (MFI) (DENV-2 [6]): significant decreases
- dsRNA signal (MFI) (DENV-2 [6]): significant decreases
- cell granularity (SSC) (BHK-21 cells [7]): increase in cell granularity
- cell size (FSC) (BHK-21 cells [7]): changes in cell size were not observed
- phosphatidylserine exposure (annexin V) (BHK-21 cells [7]): nor changes in phosphatidylserine exposure
- recovery of cell morphology after treatment removal (BHK-21 cells [8]; 24 h treatment, then nutrient-supplemented medium): recovered their normal morphology after three days
- nuclei after 24 h treatment (BHK-21 cells [8]; BHK-21 cells, 24 h): pyknotic and fragmented nuclei

SMILES: COc1cc2c(c(OC)c1OC)-c1ccc(OC)c(=O)cc1[C@@H](NC(C)=O)CC2 [colchicine]
- HCV viral infection (HCV): reduced
- ZIKV viral infection (ZIKV): reduced

SMILES: COC(=O)Nc1nc2ccc(C(=O)c3cccs3)cc2[nH]1 [nocodazole]
- MTOC localization/detection (BHK-21 cells [5]): not detected
- HCV viral infection (HCV): reduced
- ZIKV viral infection (ZIKV): reduced
- effect on ER (ER): ER retraction

SMILES: CC(=O)O[C@H]1C(=O)[C@@]2(C)[C@H]([C@H](OC(=O)c3ccccc3)[C@]3(O)C[C@H](OC(=O)[C@H](O)[C@@H](NC(=O)c4ccccc4)c4ccccc4)C(C)=C1C3(C)C)[C@]1(OC(C)=O)CO[C@@H]1C[C@@H]2O [paclitaxel]
- HCV viral infection (HCV): reduced
- ZIKV viral infection (ZIKV): reduced
